Screens (PubChem)
TNAP inh no acc: inhibitors of human TNAP without phosphate acceptor. P05186. purified TNAP, CDP-star luminescence, 30 min. inhibition, % at 20 µM. actives 0.26% (n = 200,000);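 active = tissue-nonspecific alkaline phosphatase inhibition above about 50% at 20 µM in the single-dose screen, limit read from the data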
TNAP act hi DEA: activators of human TNAP at high phosphate acceptor concentration; P05186; purified TNAP, CDP-star luminescence, 1 M DEA, 30 min; active compounds read high; 0 = EDTA background, 1 = DMSO-only activity; activation factor at 20 µM; 200,000 tested, under 10 active;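 active = activation factor at least 2 at 20 µM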
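system = human TNAP | amount = enzyme diluted 1/800 final | reagent = 100 µM CDP-star substrate | signal = luminescent substrate turnover signal | dosing = one dose, 20 µM | benchmarks = EDTA negative control, DMSO positive control | measure = activation factor | timing = 30 min reaction, room temperature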
PMI act satM6P: activators of human phosphomannose isomerase at near-saturating mannose 6-phosphate; coupled PMI enzyme assay, resazurin fluorescence, 20 min; active compounds read high; 1 = untreated enzyme, 0 = substrate-free blank; P34949; activation factor at 20 µM; actives 0.34% (n = 190,000); AID 1216;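 active = activation factor of 2 or more at 20 µM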
Target sequence (P34949 whole entry, looked up): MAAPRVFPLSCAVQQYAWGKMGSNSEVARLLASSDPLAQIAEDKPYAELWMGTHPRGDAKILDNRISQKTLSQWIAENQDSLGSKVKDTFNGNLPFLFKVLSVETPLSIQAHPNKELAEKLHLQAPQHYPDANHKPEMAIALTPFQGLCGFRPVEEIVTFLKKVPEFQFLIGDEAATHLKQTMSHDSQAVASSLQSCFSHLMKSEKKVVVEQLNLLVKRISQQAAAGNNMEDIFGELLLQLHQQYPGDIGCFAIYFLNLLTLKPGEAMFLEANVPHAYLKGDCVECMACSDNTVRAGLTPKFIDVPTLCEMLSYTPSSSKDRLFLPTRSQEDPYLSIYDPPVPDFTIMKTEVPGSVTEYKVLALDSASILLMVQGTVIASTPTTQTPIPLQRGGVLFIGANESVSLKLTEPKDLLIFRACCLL
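assay system = human phosphomannose isomerase with PGI, G6PDH, diaphorase coupling enzymes | quantity = 15 ng/mL PMI | incubation = enzyme reaction with compound 20 min at room temperature | medium = HEPES pH 7.4 buffer with MgCl2 and Tween-20 | compound dosing = one concentration, 20 µM, in 1% DMSO | measured by = Diaphorase-driven resazurin-to-resorufin fluorescence, excitation 544, emission 590 nm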
PMI activator: increases human mannose-6-phosphate isomerase activity; actives 0.005% (n = 190,000); activation factor at 20 µM; purified human PMI, coupled resazurin fluorescence, 20 min; active compounds read high; 1 = vehicle control, 0 substrate-free wells; P34949; AID 1214;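 active = activation factor of 2 or more at 20 µM, relative to plate controls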
TNAP inh hi DEA: blocks human TNAP under high phosphate acceptor concentration; P05186; purified TNAP, CDP-star luminescence, 1 M DEA; inhibition, % at 20 µM; actives 0.03% (n = 200,000);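 active = over 50% inhibition of tissue-nonspecific alkaline phosphatase at 20 µM in the single-dose screen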
Large screens that a line does not name were inactive. Compounds with a hit are over-represented: about 0.6% of the library has one in this group of screens.

CCCCn1c(SCC(=O)c2ccc(O)c(O)c2)nc2ccsc2c1=O	TNAP inh no acc 96
C/C(=N\Nc1nc2ccccc2s1)c1cccs1	none
CC/C(=N/Nc1ccccc1)c1cnnc(-c2ccccc2)n1	PMI act satM6P 2.9
Oc1ccccc1/C=N/Nc1ccccc1	PMI act satM6P 2.3
O=C1/C(=C\c2ccc(O)c(O)c2)C(c2ccccc2)=NN1c1ccccc1	TNAP inh no acc 88
CC(=O)c1cc(NC(=O)c2ccccc2)c(=O)oc1C	PMI act satM6P 2.1
O=C(CCCn1c(SCC(=O)c2ccc(O)c(O)c2)nc2ccccc2c1=O)NCC1CCCO1 (stereo unspecified)	TNAP inh no acc 96
O=C(Nn1c(C2CCCCC2)nc2ccccc2c1=O)c1ccc([N+](=O)[O-])cc1Cl	none
O=c1cc(CSc2nnc(Nc3ccccc3F)s2)nc2sccn12	TNAP inh no acc 52
CCCCN1C(=O)/C(=C/C=C2\SCCN2C)SC1=S	TNAP inh hi DEA 52
Cc1cc(O)c(C=Nc2cccc(Cl)c2)c(=O)o1	none
Cc1csc(NC(=O)[C@@H]2CCCN2C(=O)c2cccs2)n1	none
COc1ccc2[nH]c3c(=S)nc[nH]c3c2c1	PMI act satM6P 2.6
O=c1/c(=C\c2cc([N+](=O)[O-])cc([N+](=O)[O-])c2O)sc2nc3ccccc3n12	PMI act satM6P 2.4
Cc1ccc(Nc2nc(-c3ccccc3)c(CC(=O)O)s2)cc1	none
NNC(=O)c1ccc2c(c1)S(=O)(=O)NNC2=O	PMI act satM6P 2.9
COc1ccccc1NCC(=O)n1nc(C)cc1C	none
CCOC(=O)c1cc(NC(=O)c2ccc(C)cc2)c(=O)oc1C(F)(F)F	PMI act satM6P 2.6
O=C(O)c1cc(N/N=C/c2ccc(OCc3ccccc3)cc2)ccc1Cl	PMI act satM6P 2.5
COc1ccccc1C1NC=C([N+](=O)[O-])C=C1[N+](=O)[O-] (stereo unspecified)	TNAP inh no acc 57
Cn1ccnc1Sc1ccc(C(N)=O)cc1[N+](=O)[O-]	none
CCN=C(N/N=C/c1ccc([N+](=O)[O-])cc1)SC	PMI act satM6P 2.1
C/C(=N/NC(=O)CNC(=O)c1ccccn1)c1cccc([N+](=O)[O-])c1	none
COc1ccc(S(=O)(=O)c2nnn(-c3ccccc3Cl)c2N)cc1	none
COc1cc(/C=N/Nc2ccc(Cl)cc2)ccc1OC(=O)c1cccs1	PMI act satM6P 2.3
O=c1cc(N2CCCC2)c2ccccc2o1	none
CCCCCCCC(=O)N/N=C(/C)c1c(O)cc(C)oc1=O	none
Cc1cc(C)c(C)c(S(=O)(=O)Nc2ccccc2C(=O)NCCCN2CCOCC2)c1C	none
CC(C)NC(=O)c1ccc2c(c1)S(=O)(=O)c1ccccc1C2=O	none
COC(=O)C1=NN(N=O)C2(CC(=O)N(c3cc(C)cc(C)c3)C2=O)C1 (stereo unspecified)	PMI act satM6P 2
Oc1ccccc1/C=N/Nc1ncc(Br)cn1	none
Cc1cc(O)c(/C=N/Nc2ccccc2)c(=O)o1	PMI act satM6P 2
CCOC(=O)c1cc(NC(=O)c2ccccc2)c(=O)oc1C(F)(F)F	PMI act satM6P 2.2
O=C(Oc1ccc(/C=N/O)cc1)c1ccccc1	none
COc1ccc2[nH]c3c(Cl)ncnc3c2c1	none
O=C(CN1CCN(C(=O)c2ccco2)CC1)Nc1cccc([N+](=O)[O-])c1	none
Cc1ccc(-n2nc(C(=O)O)c(O)cc2=O)cc1	none
COc1ccc2cc(C(=O)C3CCCN(C(=O)/C=C/c4ccccn4)C3)ccc2c1 (stereo unspecified)	none
COc1ccc(CN(CC2CCC(C(=O)O)CC2)C(=S)Nc2cc(Cl)ccc2OC)cc1 (stereo unspecified)	none
O=C(O)Cc1sc(Nc2ccccc2)nc1-c1ccc(Cl)cc1	PMI act satM6P 2.5
Cn1cc(/C=N/Nc2ccccc2)c2ccccc21	PMI act satM6P 2.5
Cc1cc(C)c2c(N)c(C(=O)N3CCN(c4ncccn4)CC3)sc2n1	PMI act satM6P 2
O=C(Oc1ccc(/C=N/Nc2ccccc2)cc1)c1ccccc1	PMI act satM6P 2.3
CC(C)Cn1cc(F)c(=O)n(CC(C)C)c1=O	none
CC(C)(C)C1CCC2(CC1)NC(=S)N(c1ccccc1)N2 (stereo unspecified)	PMI act satM6P 2.8
C/C(=N\Nc1nc(-c2ccccc2)cs1)c1cccs1	PMI act satM6P 2.2
COc1ccc(C(=O)Nc2cccc(C(=O)NCc3ccco3)c2)cc1	none
CC(C)[C@H](NS(=O)(=O)c1cccc(Cl)c1)C(=O)OCC(=O)N1CCN(c2ccccc2)CC1	PMI act satM6P 2
CCN(CC)c1ccc(/C=N/NC(=O)c2ccc([N+](=O)[O-])cc2)cc1	none
O=C(O)CCCCCn1c(SCC(=O)c2ccc(O)c(O)c2)nc2ccsc2c1=O	TNAP inh no acc 94
C=CCOc1c(OC)cc(/C=N/Nc2cccc(C(=O)O)c2)c(Br)c1Br	PMI act satM6P 2.4
C/C(=N\Nc1ccc(Cl)cc1)c1c(O)cc(C)oc1=O	PMI act satM6P 2.6
Fc1cccc(NC(=S)NNc2c3ccccc3nc3ccccc23)c1	PMI act satM6P 2.1
CC(=O)Nc1cc(-c2ccc(F)cc2)[nH]n1	TNAP inh no acc 91
O=C(N/N=C/c1ccc(O)c(O)c1)c1cccc(S(=O)(=O)N2CCCCC2)c1	TNAP inh no acc 78
O=C(OCC(=O)N1CCN(c2ccccc2)CC1)c1cccc(Cl)c1	none
Cc1oc(=O)c(NC(=O)c2ccccc2)cc1C(=O)c1ccccc1	none
CCC(=O)c1c(NC(C)C)cc(C)oc1=O	none
COc1ccc(CN2CCN(S(=O)(=O)c3ccc(NC(C)=O)cc3)CC2)c(OC)c1OC	none
Cc1ccc(-c2cc(-c3n[nH]c(=S)o3)c3ccccc3n2)cc1	PMI act satM6P 2.2
NNC(=O)c1cc(O)c(O)c(O)c1	TNAP inh no acc 58
Cc1ccn2cc(C34CC5CC(CC(C5)C3)C4)nc2c1	none
O=C(CN1C(=O)/C(=C/c2ccccc2F)Sc2ccccc21)N1CCN(c2ccccn2)CC1	none
CCOC(=O)c1ccc(N/N=C/c2cc(Br)cc([N+](=O)[O-])c2O)cc1	TNAP inh hi DEA 56
Cc1nc(C)c(C(=O)N/N=C/c2cn(C)c3ccccc23)s1	none
COC(=O)C(N)Cc1ccc(O)c(O)c1 (stereo unspecified)	none
S=C1NCCOCCOCCOCCNC(=S)N2CCOCCOCCN1CCOCCOCC2	none
COc1cc(/C=C2\C(=O)N(c3ccc(NC(C)=O)cc3)N=C2c2ccccc2)ccc1O	TNAP inh no acc 55
C[C@](N)(Cc1ccc(O)c(O)c1)C(=O)O	TNAP inh no acc 54
COC(=O)c1ccc(N/N=C/c2cc([N+](=O)[O-])cc(OC)c2O)cc1	none
CC(C)(C)C1CCC2(CC1)SCC(=O)N2c1ccccc1 (stereo unspecified)	none
